Key:
[1] = molecular target: T1, Serotonin 3 (5-HT3) receptor (Rattus norvegicus, UniProt P35563+Q9JJ16); assay: Binding affinity against radioligand [3H]quipazine labeled 5-hydroxytryptamine 3 receptor sites in neuroblastoma-glioma (NG108-15) cells.
T1 sequence (P35563 whole entry): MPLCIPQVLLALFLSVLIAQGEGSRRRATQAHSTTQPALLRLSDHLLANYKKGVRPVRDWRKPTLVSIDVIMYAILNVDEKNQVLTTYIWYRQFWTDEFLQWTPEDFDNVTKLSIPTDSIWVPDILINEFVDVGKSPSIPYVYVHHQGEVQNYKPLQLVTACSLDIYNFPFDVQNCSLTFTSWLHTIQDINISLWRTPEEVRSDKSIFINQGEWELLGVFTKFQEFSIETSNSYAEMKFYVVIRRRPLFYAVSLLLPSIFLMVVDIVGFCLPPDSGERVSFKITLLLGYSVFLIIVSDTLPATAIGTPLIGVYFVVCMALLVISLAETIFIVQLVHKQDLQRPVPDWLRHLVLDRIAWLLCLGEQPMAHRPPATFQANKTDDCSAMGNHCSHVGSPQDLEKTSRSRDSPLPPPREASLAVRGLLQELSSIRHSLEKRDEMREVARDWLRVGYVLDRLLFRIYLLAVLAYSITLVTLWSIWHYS
T1 sequence (Q9JJ16 whole entry): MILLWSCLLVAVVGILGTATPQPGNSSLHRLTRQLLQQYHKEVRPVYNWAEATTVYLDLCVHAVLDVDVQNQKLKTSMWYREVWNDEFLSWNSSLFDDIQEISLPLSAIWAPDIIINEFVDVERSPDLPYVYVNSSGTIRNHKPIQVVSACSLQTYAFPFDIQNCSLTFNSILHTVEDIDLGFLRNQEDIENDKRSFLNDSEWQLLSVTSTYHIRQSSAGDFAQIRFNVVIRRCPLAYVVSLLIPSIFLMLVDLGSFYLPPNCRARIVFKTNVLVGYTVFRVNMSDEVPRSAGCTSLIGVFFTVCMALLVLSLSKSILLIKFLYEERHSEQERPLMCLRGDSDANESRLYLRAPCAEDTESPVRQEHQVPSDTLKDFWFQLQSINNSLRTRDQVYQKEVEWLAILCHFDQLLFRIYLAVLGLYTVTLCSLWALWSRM

[2] = molecular target: Serotonin 3 (5-HT3) receptor (Rattus norvegicus) (UniProt P35563+Q9JJ16); assay: In vivo inhibitory concentration after 5 minutes against 5-hydroxytryptamine 3 receptor induced bradycardia [bezold-jarisch (B-J) reflex test] in rat by intravenous administration; type: functional, organism-based
In short: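 Compounds given iv. The 5-HT-induced bradycardia (Bezold–Jarisch reflex) was measured at 5 min. ED50 is the dose reducing the bradycardia by 50%, from four determinations.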

Canis familiaris [3] = assay: Mean percentage increase emetic latency in dog after an intravenous administration of 0.01 mg/kg of drug; type: functional, Canis lupus familiaris
In short: (§1)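 Adult male fasted beagles (9–15 kg) received drug 30 min (iv) or 60 min (po) before cisplatin 3 mg/kg iv, dissolved by sonication in saline. Dogs were then observed 6 h, with emesis defined as productive regurgitation. Episode counts and latency were compared with controls (n = 7), using 2–4 dogs per dose. Dogs that never vomited were assigned 360 min latency.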

Canis familiaris [4] = assay: Mean percentage increase emetic latency in dog after an intravenous administration of 0.1 mg/kg of drug; type: functional, Canis lupus familiaris
In short: (§2)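 Adult male fasted beagle dogs (9-15 kg), fed on the day of the experiment; test drug given iv 30 min before cisplatin (3 mg/kg, iv, dissolved by sonication in saline). Dogs were monitored for 6 h. Emesis was defined as productive regurgitation of stomach contents.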

Canis familiaris [5] = assay: Mean percentage reduction due to cisplatin-induced emetic episodes in dog after an intravenous administration of 0.1 mg/kg of drug; type: functional, Canis lupus familiaris
In short: (§3)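 Adult male fasted beagle dogs (9-15 kg) received test drug iv 30 min before cisplatin (3 mg/kg, iv, in saline) and were monitored for 6 h. Episodes were counted as productive regurgitation of stomach contents. Percent reduction is versus the control group (n = 7); n = 2-4 dogs per dose.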

Canis familiaris [6] = assay: Mean percentage increase emetic latency in dog after an peroral administration of 1.0 mg/kg of drug; type: functional, Canis lupus familiaris; details: route oral; in short: as §1
Canis familiaris [7] = assay: Mean percentage increase emetic latency in dog after an intravenous administration of 0.03 mg/kg of drug; type: functional, Canis lupus familiaris; in short: as §1
Canis familiaris [8] = assay: Mean percentage reduction due to cisplatin-induced emetic episodes in dog after an intravenous administration of 0.01 mg/kg of drug; type: functional, Canis lupus familiaris; in short: as §1
Canis familiaris [9] = assay: Mean percentage reduction due to cisplatin-induced emetic episodes in dog after an intravenous administration of 0.3 mg/kg of drug; type: functional, Canis lupus familiaris; in short: as §3
Canis familiaris [10] = assay: Mean percentage reduction due to cisplatin-induced emetic episodes in dog after an peroral administration of 1.0 mg/kg of drug; type: functional, Canis lupus familiaris; details: route oral; in short: as §1
Canis familiaris [11] = assay: Mean percentage increase emetic latency in dog after an peroral administration of 0.1 mg/kg of drug; type: functional, Canis lupus familiaris; details: route oral; in short: as §1
Canis familiaris [12] = assay: Mean percentage reduction due to cisplatin-induced emetic episodes in dog after an intravenous administration of 0.03 mg/kg of drug; type: functional, Canis lupus familiaris; in short: as §1
Canis familiaris [13] = assay: Mean percentage reduction due to cisplatin-induced emetic episodes in dog after an peroral administration of 0.1 mg/kg of drug; type: functional, Canis lupus familiaris; details: route oral; in short: as §1
Canis familiaris [14] = assay: Mean percentage increase emetic latency in dog after an intravenous administration of 0.3 mg/kg of drug (when dogs did not vomit,360min); type: functional, Canis lupus familiaris; in short: as §1
Canis familiaris [15] = assay: Mean percentage reduction due to cisplatin-induced emetic episodes in dog after an intravenous administration of 1 mg/kg of drug; type: functional, Canis lupus familiaris; in short: as §3
Canis familiaris [16] = assay: Mean percentage increase emetic latency in dog after an intravenous administration of 1 mg/kg of drug (when dogs did not vomit, 360 min); type: functional, Canis lupus familiaris; in short: as §2
Canis familiaris [17] = assay: Mean percentage increase emetic latency in dog after an intravenous administration of 0.3 mg/kg of drug; type: functional, Canis lupus familiaris; in short: as §2

Row | Compound | Ki [1] [nM] | ED50 [2] [mg/kg] | also measured
1 | CN1C2CCCC1CC(NC(=O)c1cnc3ccccc3c1O)C2 (stereo not drawn) | 30 |  | 
2 | CN1C2CCC1CC(NC(=O)c1cnc3ccccc3c1)C2 (stereo not drawn) | > 100 |  | 
3 | CCCCn1c(=O)c(C(=O)OC2CC3CCC(C2)N3C)c(O)c2cccnc21 (stereo not drawn) | > 100 |  | 
4 | Cc1nc2ccccc2c(O)c1C(=O)NC1CC2CCC(C1)N2C (stereo not drawn) | 7.2 | 0.015 | 
5 | CN1C2CCC1CC(NC(=O)c1c(O)c3ccccc3[nH]c1=O)C2 (stereo not drawn) | 7.6 |  | 
6 | O=C(NC1CCN2CCCC1C2)c1cnc2ccccc2c1O (stereo not drawn) | 18 |  | 
7 | Cc1nc2ccccc2c(O)c1C(=O)OC1CC2CCC(C1)N2C (stereo not drawn) | 58 |  | 
8 | Cc1ccc2c(O)c(C(=O)NC3CC4CCC(C3)N4C)cnc2n1 (stereo not drawn) | > 100 |  | 
9 | CN1C2CCC1CC(OC(=O)c1cnc3ccccc3c1)C2 (stereo not drawn) | 66.9 | 0.37 | 
10 | CN1C2CCC1CC(NC(=O)c1cnc3ccccc3c1O)C2 (stereo in doubt; 6h) | 100 |  | 
11 | CCCCn1c(=O)c(C(=O)OC2CC3CCC(C2)N3C)c(O)c2ccccc21 (stereo not drawn) | > 100 |  | 
12 | CN1C2CCC1CC(NC(=O)c1cnc3ccccc3c1O)C2 (stereo in doubt; 6f) | 1.5 |  | Increase (Canis familiaris [3]): 14%; Increase (Canis familiaris [4]): 116%; Reduction (Canis familiaris [5]): 80%; Increase (Canis familiaris [6]): 142%; Increase (Canis familiaris [7]): 23%; Reduction (Canis familiaris [8]): 44%; Reduction (Canis familiaris [9]): 100%; Increase (Canis familiaris [10]): 88%; Increase (Canis familiaris [11]): 32%; Reduction (Canis familiaris [12]): 54%; Reduction (Canis familiaris [13]): 64%; Increase (Canis familiaris [14]): >284%
13 | CN1C2CCC1CC(NC(=O)c1cnc3ccccc3c1N)C2 (stereo not drawn) | > 100 |  | 
14 | CN1C2CCC1CC(NC(=O)c1c(O)nc3ccccc3c1O)C2 (stereo not drawn) |  | 0.22 | 
15 | CN1C2CCC1CC(NC(=O)c1cnc3ccccc3c1Cl)C2 (stereo not drawn) | 85 |  | 
16 | CN1C2CCC1CC(OC(=O)c1c(O)c3cccnc3n(-c3ccccc3)c1=O)C2 (stereo not drawn) | > 100 |  | 
17 | CN1C2CCC1CC(NC(=O)c1c(O)c3cccnc3n(-c3ccccc3)c1=O)C2 (stereo not drawn) | 14 |  | 
18 | CCCCn1c(=O)c(C(=O)NC2CC3CCC(C2)N3C)c(O)c2ccccc21 (stereo not drawn) | 0.48 | 0.29 | 
19 | Cc1ccc2c(O)c(C(=O)OC3CC4CCC(C3)N4C)cnc2n1 (stereo not drawn) | > 100 |  | 
20 | Cc1nccn1CC1CCc2c(c3ccccc3n2C)C1=O (stereo not drawn) [ONDANSETRON] |  | 0.021 | Increase (Canis familiaris [4]): 33%; Reduction (Canis familiaris [5]): 18%; Reduction (Canis familiaris [9]): 61%; Reduction (Canis familiaris [15]): 100%; Increase (Canis familiaris [16]): >284%; Increase (Canis familiaris [17]): 115%
21 | CN1C2CCC1CC(NC(=O)c1c(O)c3ccccc3n(-c3ccccc3)c1=O)C2 (stereo not drawn) | 1.4 | 0.073 | 
22 | CN1C2CCCC1CC(NC(=O)c1nn(C)c3ccccc13)C2 (stereo not drawn) |  | 0.019 | 
23 | CCCCn1c(=O)c(C(=O)NC2CC3CCC(C2)N3C)c(O)c2cccnc21 (stereo not drawn) | 6.4 | > 0.1 | 
24 | CN1C2CCC1CC(OC(=O)c1cnc3ccccc3c1O)C2 (stereo not drawn) | 6.1 | 0.0017 | 

— ChEMBL document CHEMBL1126609, “5-HT3 receptor antagonists. 2. 4-Hydroxy-3-quinolinecarboxylic acid derivatives” (J Med Chem, 1993)
